Results of several laboratories.
Lines come from different studies, so protocols differ.
KCNH2: Voltage-gated inwardly rectifying potassium channel KCNH2 (KCNH2, Homo sapiens, UniProt Q12809)

The Tmax of `COc1ccc2c(c1)CN(C(=O)CCN1CCC(Cc3ccccc3)CC1)CC[S@@+]2[O-]` is reported as 0 h (male human, plasma; intravenous, 0.4 mg/kg, healthy volunteers).
`COc1nc(-c2cccc(-c3ccccc3)c2C)ccc1CNCCNC(=O)CCCCCCCCCCC(=O)N1CCN(CCNC(=O)c2cc3c(=O)n4cccc(C)c4nc3n(CCc3cccs3)c2=N)CC1` has an MRT(0-inf) of 7.2 h (male Sprague-Dawley rat, plasma; intraperitoneal, 4 mg/kg).
`O=C(O)COc1cccc(-c2nc(Nc3ccc4[nH]ncc4c3)c3ccccc3n2)c1` gave an IC50 of 48.2 µM (Bile salt export pump (ABCB11, Homo sapiens, UniProt O95342); transporter uptake, inhibitor, radiometric).
The inhibition of `COc1cc(N)c(Cl)cc1C(=O)NC1CCN(CCCOc2ccc(F)cc2)CC1OC` (stereo not shown) is reported as 60.7% (KCNH2; ion current, inhibitor, patch clamp; HEK293; 50 nM).
The Tmax of `O=C(COc1ccc(Cl)cc1)NC12CC(c3nnc([C@H]4C[C@@H](OC(F)(F)F)C4)o3)(C1)C2` is reported as 36 h (human, plasma; oral, 800 mg, single dose, fasted, healthy volunteers).
The MRT(0-inf) of `C[C@H]1Oc2cc(cnc2N)-c2c(nn(C)c2C#N)CN(C)C(=O)c2ccc(F)cc21` is reported as 4.96 h (Sprague-Dawley rat, plasma; intravenous, 1 mg/kg, single dose).
For `N[C@H]1C(O)O[C@H](CO)[C@@H](O)[C@@H]1O` (stereo partly shown), the viability was 101% (Caco-2; cell growth or viability, CCK-8; 20 mM).
With `CC(=O)N1CCC(C(=O)N2CCN3C(=O)c4cc(-c5ccccc5)ccc4NC(=O)C3C2)CC1` (stereo not shown) the inhibition was 5.6% (KCNH2; ion current, inhibitor, patch clamp; HEK293; 1 µM).
`CN1C[C@H](COc2nccc3c(NCc4ccco4)cc(Cl)nc23)OC1=O` gave an inhibition of 8.8% (KCNH2; ion current, inhibitor; HEK293; 1 µM).
With `O=C(Cn1ccnc1[N+](=O)[O-])NCc1ccccc1` the CC50 was 257 µg/mL (LLC-MK2; cell growth or viability).
`CCn1c(=O)c(-c2cc[nH]n2)cc2c(C)nc(N)nc21` gave a CC50 of 6.53 µM (RD; cell growth or viability, MTT).
For `CC(C)n1cc(C#N)c2cc(-n3cc(C(=O)O)cn3)ccc21`, the Tmax was 2.99 h (human, plasma; oral, 100 mg, single dose, fasted, healthy volunteers).
`CCOC(=O)C1=C(CN2CCC[C@@H]2C(=O)Nc2ccc(B(O)O)cc2)NC(c2nccs2)=N[C@H]1c1ccc(F)cc1Br` has an inhibition of 94.8% (KCNH2; ion current, inhibitor, patch clamp; HEK293; 100 µM, pH 7.4).
With `COc1cccc(OC)c1-c1cc(C(=O)NC2(C(=O)O)C3CC4CC(C3)CC2C4)nn1-c1ccc(C(=O)N(C)CCCN(C)CCCN(C)C(=O)CN2CCN(CC(=O)[O-])CCN(CC(=O)[O-])CCN(CC(=O)[O-])CC2)cc1C(C)C.[177Lu+3]` (stereo not shown) the tracer uptake was 1.8 %ID/g (HT-29; bone; 4 h, tumour-bearing).
`COc1cc(N)c(Cl)cc1C(=O)NC1CCN(CCCOc2ccc(F)cc2)CC1OC` (stereo not shown) has an inhibition of 8.73% (KCNH2; ion current, inhibitor, patch clamp; HEK293; 1 nM, pH 7.4).
The viability of `CC(C)n1ncc2c(C(=O)NCC3(C)CNC3)cc(C3CC3)nc21` is reported as 98.1% (RD; cell growth or viability, neutral red; 0.33 µM).
